Reference: ChEMBL document CHEMBL4376902, “CN128: A New Orally Active Hydroxypyridinone Iron Chelator” (J Med Chem, 2020)

Experiments:
Mus musculus [1] = experiment: Toxicity in mouse assessed as reduction in monocytes counts at 200 mg/kg, po dosed once daily for 2 months as 5 days per week schedule; settings: in vivo, 120 h
[2] = Drug metabolism in human liver microsomes assessed as glucuronidation incubated for 1 hr relative to deferiprone; format: ADME, Microsome
How it was run: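 Compound incubated 1 h with rat or human liver microsomes, n = 4, mean ± SD. Glucuronide formed given as percentage of total chelator added. Oxidative metabolism assessed separately.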

Cytochrome P450 2B6 = target: T1, Cytochrome P450 2B6 (Homo sapiens, UniProt P20813); experiment: Inhibition of CYP2B6 in human liver microsomes; format: ADME
T1 sequence (P20813 whole entry): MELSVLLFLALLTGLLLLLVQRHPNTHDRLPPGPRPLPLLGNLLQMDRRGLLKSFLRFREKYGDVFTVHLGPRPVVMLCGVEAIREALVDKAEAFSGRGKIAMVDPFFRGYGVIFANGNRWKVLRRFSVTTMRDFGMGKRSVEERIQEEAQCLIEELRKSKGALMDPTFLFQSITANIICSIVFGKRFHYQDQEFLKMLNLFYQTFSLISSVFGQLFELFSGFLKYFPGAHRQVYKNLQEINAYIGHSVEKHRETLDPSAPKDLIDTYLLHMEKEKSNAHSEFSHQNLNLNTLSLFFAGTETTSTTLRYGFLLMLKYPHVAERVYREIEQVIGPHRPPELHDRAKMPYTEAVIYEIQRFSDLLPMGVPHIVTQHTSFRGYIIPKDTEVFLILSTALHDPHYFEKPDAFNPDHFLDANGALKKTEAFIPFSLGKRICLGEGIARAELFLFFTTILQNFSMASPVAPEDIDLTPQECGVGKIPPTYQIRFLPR

Rattus norvegicus [3] = experiment: Iron scavenging activity in 59Fe-ferritin-loaded rat assessed as iron mobilization level at 150 to 450 umol/kg, po dosed 1 hr after 59Fe-ferritin injection and measured 24 hrs after 59Fe-ferritin injection by gamma counting method relative to control; format: functional, organism-based
How it was run: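 Male SD rats, 300 g, fasted overnight, given about 1 μC 59Fe-ferritin i.v. under isoflurane. Chelator gavaged 1 h later, then rats housed in metabolic cages; food returned 1 h after dosing. Killed 24 h after 59Fe-ferritin. Urine, faeces, liver and gut gamma-counted. 8 rats per condition.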

[4] = Cmax in Sprague-Dawley rat at 600 umol/kg, po measured up to 1440 mins by LC/MS/MS analysis; format: ADME, organism-based; set-up: dose 600 umol/kg, route oral; settings: in vivo
Cytochrome P450 2C9 = Cytochrome P450 2C9 (Homo sapiens, UniProt P11712); experiment: Inhibition of CYP2C9 in human liver microsomes; format: ADME
Cytochrome P450 2C9, sequence (P11712 whole entry): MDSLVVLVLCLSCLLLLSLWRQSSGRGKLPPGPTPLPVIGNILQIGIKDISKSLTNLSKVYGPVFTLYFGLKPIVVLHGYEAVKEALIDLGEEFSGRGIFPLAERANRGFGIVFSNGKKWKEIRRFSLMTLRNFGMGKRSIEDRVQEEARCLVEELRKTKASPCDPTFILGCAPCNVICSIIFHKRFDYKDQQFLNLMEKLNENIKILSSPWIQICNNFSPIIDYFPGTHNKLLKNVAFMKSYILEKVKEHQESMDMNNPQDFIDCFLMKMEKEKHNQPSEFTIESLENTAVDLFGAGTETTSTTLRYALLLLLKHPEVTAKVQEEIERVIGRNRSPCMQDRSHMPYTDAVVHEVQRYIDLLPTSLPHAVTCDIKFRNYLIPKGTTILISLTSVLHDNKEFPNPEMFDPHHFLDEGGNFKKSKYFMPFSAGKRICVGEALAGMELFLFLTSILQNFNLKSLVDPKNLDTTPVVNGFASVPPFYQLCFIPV

[5] = Cmax in Sprague-Dawley rat at 300 umol/kg, po measured up to 1440 mins by LC/MS/MS analysis; format: ADME, organism-based; set-up: dose 300 umol/kg, route oral; settings: in vivo
[6] = Drug metabolism in rat liver microsomes assessed as oxidative metabolism incubated for 1 hr relative to deferiprone; format: ADME, Microsome
Cytochrome P450 1A2 = target: T2, Cytochrome P450 1A2 (Homo sapiens, UniProt P05177); experiment: Inhibition of CYP1A2 in human liver microsomes; format: ADME
T2 sequence (P05177 whole entry): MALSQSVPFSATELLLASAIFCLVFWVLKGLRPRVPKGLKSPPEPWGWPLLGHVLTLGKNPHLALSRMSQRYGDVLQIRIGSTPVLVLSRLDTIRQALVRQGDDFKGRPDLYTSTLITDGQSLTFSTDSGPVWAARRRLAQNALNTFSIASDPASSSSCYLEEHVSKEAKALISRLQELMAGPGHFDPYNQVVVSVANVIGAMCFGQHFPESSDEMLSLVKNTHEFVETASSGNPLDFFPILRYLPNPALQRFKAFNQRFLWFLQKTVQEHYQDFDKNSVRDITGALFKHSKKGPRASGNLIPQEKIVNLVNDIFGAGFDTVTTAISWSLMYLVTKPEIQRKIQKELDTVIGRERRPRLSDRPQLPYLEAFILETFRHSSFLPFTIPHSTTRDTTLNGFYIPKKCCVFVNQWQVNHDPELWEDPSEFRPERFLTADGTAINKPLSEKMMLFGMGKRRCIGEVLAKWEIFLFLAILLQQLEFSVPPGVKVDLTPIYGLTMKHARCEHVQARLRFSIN

[7] = Binding affinity to Cu2+ ion assessed as affinity constant by spectrophotometric titration method
[8] = Cmax in Sprague-Dawley rat at 150 umol/kg, po measured up to 1440 mins by LC/MS/MS analysis; format: ADME, organism-based; set-up: dose 150 umol/kg, route oral; settings: in vivo
[9] = Toxicity in Sprague-Dawley rat assessed as induction of histopathological changes in bone marrow at 25 to 116 mg/kg, po dosed daily for 4 weeks and measured after additional 4 weeks period in absence of drug; format: organism-based; settings: in vivo, 672 h
[10] = Apparent clearance in Sprague-Dawley rat at 150 umol/kg, po measured up to 1440 mins by LC/MS/MS analysis; format: ADME, organism-based; settings: in vivo, read-out: CL(app) (converted)
[11] = Binding affinity to Fe3+ ion assessed as affinity constant by spectrophotometric titration method
How it was run: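 Automated spectrophotometric titration with 0.1 M KOH in 0.1 pH steps, 3 min equilibration per step, 50 mm cuvette, iron complexes at ca. 40 µM. Titrated in competition with metal hydrolysis species up to pH 12.0. Hydrolysis constants taken from critical compilations. Iron spectra fitted over 400–700 nm.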

[12] = Acid dissociation constant, pKa1 of the compound over pH 1.8 to 11.0 by spectrophotometric titration method; format: physicochemical
How it was run: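 Automated spectrophotometric titration with 0.1 M KOH in 0.1 pH-unit steps. Reading accepted as stable when drift was <0.01 pH unit after a 1.5 min incubation. 10 mm path length cuvette. Spectra fitted by computer to obtain the pKa values.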

[13] = Toxicity in Sprague-Dawley rat assessed as induction of histopathological changes in thymus. at 25 to 116 mg/kg, po dosed daily for 4 weeks during chronic 4 week toxicity test; format: organism-based; settings: in vivo, 672 h
[14] = Apparent volume of distribution in Sprague-Dawley rat at 150 umol/kg, po measured up to 1440 mins by LC/MS/MS analysis; format: ADME, organism-based; settings: in vivo, 24 h
Cytochrome P450 2D6 = Cytochrome P450 2D6 (Homo sapiens, UniProt P10635); experiment: Inhibition of CYP2D6 in human liver microsomes; format: ADME
Cytochrome P450 2D6, sequence (P10635 whole entry): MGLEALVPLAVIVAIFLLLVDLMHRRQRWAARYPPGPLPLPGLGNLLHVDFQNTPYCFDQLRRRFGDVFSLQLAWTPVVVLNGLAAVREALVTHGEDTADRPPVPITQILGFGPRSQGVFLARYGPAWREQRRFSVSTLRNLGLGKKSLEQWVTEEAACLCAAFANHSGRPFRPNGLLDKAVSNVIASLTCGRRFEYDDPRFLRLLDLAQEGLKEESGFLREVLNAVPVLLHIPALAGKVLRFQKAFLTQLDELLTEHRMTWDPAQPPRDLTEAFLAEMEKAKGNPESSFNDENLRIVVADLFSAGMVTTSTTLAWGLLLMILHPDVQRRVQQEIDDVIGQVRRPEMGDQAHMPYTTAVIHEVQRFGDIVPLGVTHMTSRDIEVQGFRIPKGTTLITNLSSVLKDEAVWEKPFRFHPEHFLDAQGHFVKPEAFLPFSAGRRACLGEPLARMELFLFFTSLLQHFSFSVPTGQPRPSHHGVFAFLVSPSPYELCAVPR

[15] = Binding affinity to Ni2+ ion assessed as pM value by spectrophotometric titration method
Rattus norvegicus [16] = experiment: Iron scavenging activity in iron-overloaded rat assessed as iron removal efficacy at 150 to 300 umol/kg, po relative to deferiprone; format: functional
How it was run: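 Male SD rats (300 g), fasted overnight, given about 1 μC 59Fe-ferritin i.v. under isoflurane; chelator by oral gavage 1 h later; doses 75, 150, 300, 600 and 1200 μmol/kg. Rats housed in metabolic cages, food returned 1 h post-dose; killed 24 h after ferritin injection. Urine, faeces, liver and gut gamma-counted. Iron removal expressed as % efficacy.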

Mus musculus [17] = experiment: Toxicity in mouse assessed as reduction in eosinophils counts at 200 mg/kg, po dosed once daily for 2 months as 5 days per week schedule; settings: in vivo, 120 h
[18] = Toxicity in iron-overloaded rat assessed as drug tolerability at 75 to 1200 umol/kg, po; settings: in vivo

Q: Which Activity (Mus musculus [1]) does the source give for `Cc1c(O)c(O)cc[n+]1[C@@H](CO)Cc1ccccc1.[Cl-]` here?
A: Non-Toxic

Q: And the Drug metabolism [2]?
A: Metabolite_Detected

Q: And the IC50 (Cytochrome P450 2B6)?
A: > 200 µM

Q: And the Activity (Rattus norvegicus [3])?
A: Dose-dependent effect

Q: What about the Cmax [4] of the same compound?
A: 70 µg/mL

Q: What about the IC50 (Cytochrome P450 2C9) of the same compound?
A: > 200 µM

Q: What about the Cmax [5] of the same compound?
A: 41900 ng/mL

Q: What about the Drug metabolism [6] of the same compound?
A: Metabolite_Detected

Q: What about the IC50 (Cytochrome P450 1A2) of the same compound?
A: > 200 µM

Q: And the K [7]?
A: 8.31 pM

Q: What about the log K [7] of the same compound?
A: 10.4

Q: And the Cmax [8]?
A: 19900 ng/mL

Q: What about the Activity [9] of the same compound?
A: Non-Toxic

Q: And the CL/F [10]?
A: 19 mL/min/kg

Q: What about the K [11] of the same compound?
A: 19.8 pM

Q: What about the log K [11] of the same compound?
A: 14.8

Q: What about the pKa [12] of the same compound?
A: 3.26

Q: What about the Activity [13] of the same compound?
A: Toxic

Q: And the Vz [14]?
A: 5.29 L/kg

Q: What about the IC50 (Cytochrome P450 2D6) of the same compound?
A: > 200 µM

Q: What about the pM [15] of the same compound?
A: 6.17

Q: What about the “fold change (FC)” value (Rattus norvegicus [16]) of the same compound?
A: 3.1 - 3.8

Q: What about the Activity (Mus musculus [17]) of the same compound?
A: Non-Toxic

Q: And the Activity [18]?
A: Non-Toxic
